Bioassay records: PubChem BioAssay, several laboratories
A selection: hits, their analogues and other compounds. The true share with any hit is near 3%.
Apaf-1 inh = blocks human Apaf-1 apoptosome activity; AID 489030; inhibition, % at 20 µM; O14727; actives 0.71% (n = 330,000); reconstituted apoptosome caspase-3 activity, DEVD-Rh110 fluorescence; active means inhibition of at least 40% at 20 µM
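detection = Rh110 fluorescence intensity | test system = biochemical Apaf-1 apoptosome reconstitution | also added = cytochrome c and DEVD-Rh110 substrate | schedule = 30 min plus 50 min, RT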
beta cell repl = MIN6 beta-cell proliferation induction; MIN6 cells proliferation, ATPlite luminescence, 48 h; cells starved in 0.2% serum; 100% = growth in 10% serum; proliferation, % at 10 µM; actives 0.29% (n = 330,000);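 active means compounds whose signal lies at least 3.5 SD above the mean of all wells on their plate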
UBC13 polyUb = human UBC13 polyubiquitination inhibition; UBC13 polyubiquitin chain formation, TR-FRET; inhibition, % at 20 µM; actives 0.47% (n = 330,000); in the data active means inhibition above about 45%, passing the limit was not always enough; inconclusive means no clear call, values can overlap the other calls
Target sequence (P61088 whole entry, looked up): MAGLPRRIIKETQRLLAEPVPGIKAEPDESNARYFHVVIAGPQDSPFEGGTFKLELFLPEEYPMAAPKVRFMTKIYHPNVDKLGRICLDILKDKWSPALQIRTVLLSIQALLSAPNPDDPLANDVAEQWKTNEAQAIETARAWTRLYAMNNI
hiPSC survival = increases survival of single human iPS cells; hiPSC single-cell survival, ATPlite luminescence; 100% = ROCK inhibitor wells, 0% = DMSO; survival enhancement, % at 20 µM; actives 0.044% (n = 360,000); AID 602274; in the data active means survival enhancement above about 18%;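 further: cells exposed to compounds for 16 hours before the ATP read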
Exocytosis inh = lytic granule exocytosis inhibition | actives 0.66% (n = 360,000) | TALL-104 LAMP-1 surface exposure, flow cytometry; cells stimulated with thapsigargin and PMA | AID 651702 | inhibition, % at 10 µM;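 active means inhibition above about 55%, limit read from the data; inconclusive means no clear call, values can overlap the other calls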
MPTP inh = blocks calcium-induced mitochondrial swelling. isolated mouse mitochondria, Ca2+ swelling absorbance, 30 min. inhibition, % at 10 µM. actives 1.4% (n = 360,000);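 active means inhibition of 50% or more, scaled per plate between neutral and stimulator controls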
Granule exo CP1 = lytic granule exocytosis inhibition | TALL-104 cells, LAMP-1 externalization, flow cytometry; stimulated with PMA plus thapsigargin | shares compounds with Exocytosis inh | inhibition, % at 10 µM | actives 11% (n = 1,500); in the data active means inhibition above about 60%
A number is an active result; - = inactive; ? = inconclusive; . = no result shown.

SMILES	Apaf-1 inh	beta cell repl	UBC13 polyUb	hiPSC survival	Exocytosis inh	MPTP inh	Granule exo CP1
COc1ccc(N2CCN(C(=O)CN(C)S(=O)(=O)c3ccc4c(c3)c(=O)n(C)c(=O)n4C)CC2)cc1	-	-	-	-	-	-	.
O=C(N/N=C/c1ccccc1)c1ccc(OCc2ccccc2)cc1	-	-	-	-	-	-	.
N#C/C(=C/c1ccc(N2CCOCC2)o1)c1nc2ccccc2[nH]1	-	-	-	-	-	-	.
COCC(=O)N1CCC(Oc2ccc(C(=O)N(C)C(C)c3ccon3)cc2)CC1 (stereo not drawn)	-	-	-	-	-	-	.
Cc1ccc(CNC(=O)C2CC(c3cccc(F)c3)=NO2)cc1 (stereo not drawn)	-	-	-	-	72	-	-
Cc1cccc(NC(=O)CSc2nc3ccccc3c(=O)n2C)c1	-	-	-	-	-	-	.
N/C(=N\OC(=O)Nc1ccccc1)c1ncc(C(F)(F)F)cc1Cl	-	-	-	-	-	-	.
COc1cc(CNc2ccccc2)c([N+](=O)[O-])cc1OC	-	-	-	-	-	-	.
CN(C)S(=O)(=O)c1cccc(NC(=S)N/N=C/c2cccc(O)c2)c1	-	-	-	-	-	-	.
Cc1cc(-c2csc3ncnc(N4CCN(C)CC4)c23)cc(C)c1C	-	-	-	-	96	-	-
COc1ccc2nc(N(CCN(C)C)C(=O)c3ccc(C(=O)c4ccccc4)cc3)sc2c1	-	-	-	-	-	-	.
COc1ccc(N(C)C(=O)Nc2ccc3nsnc3c2)cc1	.	.	.	-	-	-	.
CC(C)(C)C(=O)NCC12C=CC(O1)C1C(=O)N(c3ccccc3)C(=O)C12 (stereo not drawn)	-	-	-	-	64	-	-
O=C(NCCCN1CCN(c2ccc(F)cc2)CC1)NC12CC3CC(CC(C3)C1)C2	-	-	-	-	56	-	-
CC(C)N1C(=O)S/C(=C\c2ccc(-c3ccc(Cl)c(C(=O)O)c3)o2)C1=O	-	-	-	-	-	-	.
CCCCOC(=O)Nc1ccc(S(=O)(=O)Nc2onc(C)c2C)cc1	-	-	-	-	-	-	.
Cc1cccc(NC(=O)CN2CCN(C(=O)CN3C(=O)NC4(CCCCC4C)C3=O)CC2)c1C (stereo not drawn)	.	.	.	-	-	-	.
COC(=O)c1ccc(N2CCN(C)CC2)c(NC(=O)c2sc3ccccc3c2Cl)c1	.	.	.	-	77.6	-	91.1
CCCCc1c(-c2ccc(OC)cc2)ncn1CCc1ccccc1OC	.	.	.	-	82	-	-
CCc1nc2c(OCc3cc(Cl)cc(Cl)c3)cccn2c1N(C=O)Cc1ccc(OC)cc1	.	.	.	-	-	-	.
COC(=O)C(NC(=O)CNS(=O)(=O)c1ccc(Br)cc1)c1ccccc1 (stereo not drawn)	-	-	-	-	62	-	-
Cc1cc(CNC(=O)COc2ccc([N+](=O)[O-])cc2)c2ccccc2n1	-	-	-	-	60	-	-
Cc1ccc(O)c(NC(=O)c2cc(-c3cccs3)on2)c1	-	-	-	-	-	-	.
CCCCN1C(=O)C(CC(=O)NC2CCCC2)CC(C(=O)N(C(C)C)C(C)C)=C1C (stereo not drawn)	.	.	.	-	-	-	.
Cc1oc(=O)c(NC(=O)c2ccc(Cl)cc2)cc1C(=O)c1ccccc1	-	-	-	-	103	-	-
SMILES	Apaf-1 inh	beta cell repl	UBC13 polyUb	hiPSC survival	Exocytosis inh	MPTP inh	Granule exo CP1
COc1cc(-c2cccc([C@H]3[C@@H]4C=CC[C@@H](C)[C@@H]4C(=O)N3Cc3ccccc3)c2)cc(OC)c1OC	-	.	.	-	-	-	.
COc1ccc(C2(C)NC(=O)N(CC(=O)NCc3ccccc3)C2=O)cc1OC (stereo not drawn)	-	-	-	-	-	-	.
CN(C)c1ccc(Cl)c(NC(N)=S)c1	.	.	.	-	-	-	.
O=C(O)CCCCCCCCCCCNC(=O)NC12CC3CC(CC(C3)C1)C2	-	-	-	-	80	-	-
S=C(NCCCN1CCOCC1)N1CCN(c2nc(-c3ccc(Cl)cc3)cs2)CC1	-	-	-	-	77	-	-
COc1cccc(NC(=O)c2sc3nc(N4CCOCC4)c4c(c3c2N)CCCC4)c1	-	-	?	-	69	-	-
CCCCC[C@@H](C)N1C[C@@H](COCc2ccccc2)Oc2cc(N3CC[C@H](N(C)C)C3)ccc2S1(=O)=O	.	.	.	-	56	-	69
O=C(COC(=O)Cc1c[nH]c2ccccc12)NC1CCCCC1	-	-	-	-	76.7	-	-
